Here are results for 4 molecules from ChEMBL document CHEMBL3297652, “Acantholactam and pre-neo-kauluamine, manzamine-related alkaloids from the Indonesian marine sponge Acanthostrongylophora ingens” (J Nat Prod, 2014).

Molecules are shown by their SMILES.

In one assay the test system is HeLa. Description: Cytotoxicity against human HeLa cells after 3 days by MTT assay. Type of assay: functional, cell-based. The settings on record: 72 h. In a few lines: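 HeLa cells were used, following a previously reported procedure. The result was expressed as an IC50 in μM.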
On the technique in general: Formazan colour is commonly taken as a measure of viable cells.

Assay [1] can be described thus: Inhibition of chymotrypsin-like activity of rat liver proteasome using fluorogenic substrates for 6 hrs. In a few lines:
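The chymotrypsin-like activity of the proteasome was measured by a previously reported procedure. Inhibition was expressed as an IC50 in μM.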

Assay [2] relates to Macrophage (Homo sapiens). Description: Inhibition of cholesterol ester accumulation in human monocyte-derived macrophages at 20 uM.

For the molecule `O=C(O)/C=C\CCCN1C(=O)C[C@]23CN4CCCC/C=C\CC[C@](O)(C=C(c5nccc6c5[nH]c5ccccc56)[C@@H]2CC4)[C@H]13`, the figures for the IC50 (in the assay with HeLa; in assay [1]) were above 50 µM and 33 µM, respectively. Moreover, the inhibition – broadly, the relative decrease from the control value, in per cent – at 20 µM in assay [2] is 0%.

Turning to `O[C@@H]1CC[C@@]23C[C@]45CN6CCCC/C=C\CC[C@](O)(C=C(c7nccc8c7[nH]c7ccccc78)[C@@H]4CC6)[C@@H]5N2CC[C@@H]1O[C@@]12CC[C@@H](O3)[C@@H](O)CCN1[C@@H]1[C@]3(CN4CCCC/C=C\CC[C@]1(O)C=C(c1nccc5c1[nH]c1ccccc15)[C@@H]3CC4)C2`, the IC50 (usually the concentration at which inhibition is half-maximal) with HeLa stood at 5.4 µM; in assay [1], 0.13 µM. The molecule further gave an inhibition at 20 µM in assay [2] of 92%.

Turning to `O[C@]12C=C(c3nccc4c3[nH]c3ccccc34)[C@@H]3CCN(CCCC/C=C\CC1)C[C@@]31C[C@@H]3/C=C\CCCCN3[C@H]12` [MANZAMINE A], the IC50 is 13 µM with HeLa and 2 µM in assay [1]. The molecule further yielded an inhibition at 20 µM in assay [2] of 80%.

Take `O[C@@H]1CC[C@@]23C[C@]45CN6CCCC/C=C\CC[C@](O)(C=C(c7nccc8c7[nH]c7ccccc78)[C@@H]4CC6)[C@@H]5N2CC[C@@H]1O3`: the half-inhibitory concentration (IC50) stood at 16 µM in the assay on HeLa and 0.34 µM in assay [1]. In assay [2], this molecule came in with an inhibition at 20 µM of 91%.
